The list is not random: actives were taken first. Their share in the collection is about 3.5%.
MrgX1 agonist – agonists of human MrgX1 receptor, primary screen, HEK293 cells, Fluo-4 calcium flux | Fluo-4 calcium fluorescence, agonist mode; active compounds read high | AID 588627, 2011 | B-score at 10 µM | hit rate 0.44% among 310,000;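 active means calcium response B-score plate-corrected fluorescence ratio at least 3 library SD, with starting fluorescence B-score inside 5 SD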
Target sequence (Q96LB2 whole entry, looked up): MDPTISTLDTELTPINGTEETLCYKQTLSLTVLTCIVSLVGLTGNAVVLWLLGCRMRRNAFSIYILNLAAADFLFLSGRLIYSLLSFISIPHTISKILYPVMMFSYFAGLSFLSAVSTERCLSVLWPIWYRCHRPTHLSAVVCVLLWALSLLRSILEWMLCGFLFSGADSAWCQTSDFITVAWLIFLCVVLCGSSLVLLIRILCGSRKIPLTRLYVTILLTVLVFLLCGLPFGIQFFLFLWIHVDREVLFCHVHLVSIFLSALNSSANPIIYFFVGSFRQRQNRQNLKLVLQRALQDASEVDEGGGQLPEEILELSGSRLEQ
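Test system: HEK293 cells stably expressing human MrgX1 receptor; Input: fifteen thousand cells per well; Dosing: compound delivered in addition one of three; Schedule: overnight seeding, then 1 h dark dye loading; Technique: Fluo-4 NW calcium fluorescence; Measure: B-scored fluorescence response ratio; Controls: positive and negative controls per plate.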
RGS4 block – RGS4 inhibitors, primary screen, cell-based, HEK293 M3R inducible RGS4, calcium flux | B-score at 10 µM | AID 463165, 2010 | Regulator of G-protein signaling 4 (Homo sapiens), P49798 | hit rate 0.45% among 310,000 | Fluo-4 calcium flux; active compounds read high; triggered by carbachol at its EC20;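 active means B-score, a plate-corrected calcium signal, over three deviations above library mean, with baseline fluorescence within five deviations of library mean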;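 further: RGS4 expression induced by doxycycline in cells with stable M3 receptor; B-score is computed from the integrated fluorescence ratio over baseline after carbachol; higher B-score means a larger calcium signal and so more RGS4 inhibition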
Target sequence (P49798 whole entry, looked up): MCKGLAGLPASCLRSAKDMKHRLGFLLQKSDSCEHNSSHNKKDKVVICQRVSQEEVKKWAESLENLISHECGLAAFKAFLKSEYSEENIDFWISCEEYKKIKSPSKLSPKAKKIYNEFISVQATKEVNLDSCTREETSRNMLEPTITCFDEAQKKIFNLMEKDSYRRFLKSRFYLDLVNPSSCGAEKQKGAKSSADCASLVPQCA
RGS4 act – RGS4 potentiators or activators, primary screen, cell-based, HEK293 M3R inducible RGS4, calcium flux; carbachol calcium flux Fluo4; active compounds read low; B-score at 10 µM; hit rate 0.92% among 310,000; AID 463111, 2010;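 active means B-score of the integrated calcium signal more than 4 SD below the library mean, with starting fluorescence not abnormally high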;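 further: negative B-score means reduced calcium response which marks RGS4 activation or potentiation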
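test system = M3R-expressing HEK293 line, RGS4 induced by doxycycline | probe or stimulus = carbachol at ECmax as muscarinic agonist stimulus | timing = dye loading 30 min 37 °C, buffer rest 30 min RT | signal = calcium dye Fluo4 fluorescence | evaluation = B score from integrated fluorescence ratio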
MrgX1 antagonist – antagonists of human MrgX1 receptor, primary screen, HEK293 cells, Fluo-4 calcium flux | B-score at 10 µM | BAM8-22 antagonism; active compounds read low | Mas-related G-protein coupled receptor member X1 (Homo sapiens), Q96LB2 | hit rate 1.3% among 310,000;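 active means calcium-response B-score plate-corrected more than 3 library SD below zero, starting fluorescence within 5 deviations, no agonist response on first addition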;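 further: peak minus trough fluorescence over baseline after final BAM8-22 challenge near maximal dose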
MrgX1 allo act – positive allosteric modulators of MrgX1, primary screen, HEK293 cells, Fluo-4 calcium flux | Mas-related G-protein coupled receptor member X1 (Homo sapiens), Q96LB2 | B-score at 10 µM | FDSS; active compounds read high | AID 588675, 2011 | hit rate 0.63% among 310,000;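 active means plate-corrected calcium response at least 3 library SD above typical, normal starting fluorescence, not activating the receptor alone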;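 further: compound read alongside a low EC10 to EC30 dose of BAM8-22 agonist; peak minus trough fluorescence over baseline measured at the second addition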
MrgX1 allo conf – MrgX1 positive allosteric modulators, duplicate retest, confirmation, HEK293 cells, Fluo-4 calcium flux; shares compounds with MrgX1 allo act; Fluo-4 calcium fluorescence, FDSS; activation (ratio percentage), % at 10 µM; hit rate 13% among 1,200; AID 602413, 2012;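 active means ratio at least 3 SD above the weak peptide control, stable starting fluorescence, no direct agonism earlier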;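 further: compound followed by low BAM8-22 agonist challenge near EC20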
MrgX1 ant reconf – MrgX1 receptor antagonists, duplicate retest, confirmation, HEK293 cells, Fluo-4 calcium flux; remaining BAM8-22 calcium response % of control (active compounds read low), % at 10 µM; AID 602420, 2012; hit rate 19% among 2,300; shares compounds with MrgX1 antagonist; BAM8-22 calcium flux; active compounds read low;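 active means remaining agonist calcium response no higher than 100% minus 3 SD of agonist-only control wells, with starting fluorescence near control levels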;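 further: agonist BAM8-22 given at a near maximal EC90 to ECmax level; peak minus minimum fluorescence divided by baseline after agonist addition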
HEK293 Ca flux – nonspecific calcium signal in parental HEK293, confirmation, counter-screen for MrgX1 antagonist project, parental HEK293 cells, Fluo-4 calcium flux; hit rate 2% among 4,000; fluorescence ratio F(max-min)/F0 at 10 µM; Fluo-4 calcium fluorescence, FDSS; shares compounds with MrgX1 antagonist;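 active means duplicate-averaged calcium fluorescence ratio at least three times the standard deviation of buffer wells, a nonspecific response in parental cells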
HEK293 Ca counter – calcium response in parental HEK293 cells, primary screen, counter-screen for MrgX1 allosteric activator project, cell-based, Fluo-4 calcium flux, duplicate. shares compounds with MrgX1 antagonist. Fluo-4 fluorescence ratio; active compounds read high. fluorescence ratio F(max-min)/F0 at 10 µM. hit rate 0.4% among 4,000. AID 624114, 2012;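 active means calcium fluorescence ratio, averaged over duplicates, at least 3 SD of the buffer-well ratio, meaning a nonspecific response in receptor-free cells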;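 further: untransfected parental HEK293 lacking MrgX1 used as counterscreen for MrgX1 allosteric activators; fluorescence change taken during the second addition on a kinetic imager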
HEK293 Ca cntr2 – calcium response in parental HEK293 cells, primary screen, counter-screen for MrgX1 agonist project, cell-based, Fluo-4 calcium flux, duplicate, agonist mode | shares compounds with MrgX1 antagonist | Fluo-4 calcium fluorescence (FDSS); active compounds read high | fluorescence ratio F(max-min)/F0 at 10 µM | hit rate 8.7% among 4,000;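 active means calcium fluorescence ratio at least three times the spread of buffer wells, meaning a non-specific response in parental cells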
Numbers without * were called inactive; i = inactive; · = no result given.

SMILES	MrgX1 agonist	RGS4 block	RGS4 act	MrgX1 antagonist	MrgX1 allo act	MrgX1 allo conf	HEK293 Ca flux	HEK293 Ca counter	HEK293 Ca cntr2	others
COc1cccc(CN(C)C(=O)CC2C(=O)NCCN2C2Cc3ccccc3C2)c1 (stereo unspecified)	i	i	i	i	i	·	·	·	·
Cc1c(C)n(CC(O)CN2C(=O)c3ccccc3S2(=O)=O)c2ccccc12 (stereo unspecified)	i	i	i	i	10.3*	i	i	i	i
CCCNC(=O)OCC12CC3CC(CC(C3)C1)C2	i	i	i	i	9.66*	i	i	i	i
O=c1/c(=C/c2cccc3ccccc23)sc2ncnn12	i	i	i	i	i	·	·	·	·
CC(=O)CSc1ccc(-c2nc3cc(C)c(C)cc3[nH]2)cn1	i	i	i	i	i	·	·	·	·
COc1ccc(-c2csc(=NCCO)n2-c2ccccc2)cc1	i	i	i	-5.76*	8.75*	19.9%*	i	i	i	MrgX1 ant reconf=i
CCNC(=O)COC(=O)CCNC(=O)c1ccc(Cl)cc1	i	i	i	i	i	·	·	·	·
COC(=O)c1cc(Sc2c(Cl)cccc2Cl)ccn1	i	i	i	i	46.3*	19.8%*	i	i	i
Cc1ccc(C(C(=O)NCc2ccccc2)N(Cc2cccs2)C(=O)c2ccc3c(c2)OCCO3)cc1 (stereo unspecified)	i	i	i	i	i	·	·	·	·
CCn1c(=O)c(CCC(=O)N2CCN(c3ccccn3)CC2)c(C)c2c(C)nn(-c3cccc(C)c3)c21	i	i	i	i	i	·	·	·	·
CC(=O)Nc1ccc(S(=O)(=O)NCc2ccc(C(=O)N3CCOCC3)cc2)cc1	i	i	i	i	7.38*	i	i	i	i
COc1ccc(CN2C3CCCC2CC(NC(=O)Nc2ccccc2)C3)cc1 (stereo unspecified)	i	i	i	i	i	·	·	·	·
CCOC(=O)c1c(-c2cccs2)csc1N	i	i	i	i	8.43*	i	i	i	i
Cc1ccccc1NS(=O)(=O)c1ccc(NC(=O)c2ccco2)cc1	i	i	i	i	10.9*	i	i	i	i
CCOCCCN(C)C1CCN(C(=O)c2oc3ccccc3c2NC(=O)Cc2ccc(F)cc2)CC1	i	i	i	i	i	·	·	·	·
CS(=O)(=O)C1=NSC2=NC(=O)/C(=C\c3ccc(OS(=O)(=O)c4ccccc4)cc3)C(=N)N21	i	i	i	i	29.8*	25.4%*	i	i	i
COC(=O)c1ccc2[nH]c3c(c2c1)CC(C)CC3 (stereo unspecified)	i	i	i	i	i	·	·	·	·
COc1ccc(/C=C/c2nc(-c3ccccc3O)n[nH]2)cc1	i	i	i	i	i	·	·	·	·
Cc1ccc(C)c(N2CCN(C(=O)C34CC5CC(C3)CC(n3nnc(C)n3)(C5)C4)CC2)c1	i	i	i	i	i	·	·	·	·
CC1=C(C(=O)Nc2ccc(Cl)cc2)C2(CCCCC2)C(C(N)=O)C(=S)N1 (stereo unspecified)	i	i	i	i	12.5*	i	i	i	i
Cn1c(SCC(=O)N2CCCC2=O)nnc1-c1ccccc1F	i	i	i	i	8.79*	i	i	i	i
COCCCNC(=S)N/N=C/c1ccc(OC)c(Br)c1	i	i	i	i	i	·	·	·	·
COc1ccc(-c2cc(C)no2)cc1S(=O)(=O)NCC(C)c1ccccc1 (stereo unspecified)	i	i	i	-6.66*	i	·	i	i	i	MrgX1 ant reconf=i
Cc1cccc(NC(=O)c2ccc3c(Cl)c4c(nc3c2)CCCC4)n1	i	i	i	i	20.1*	i	i	i	i
CCN(CC)c1ccc(NC(=S)NCC2CCCO2)cc1 (stereo unspecified)	i	i	i	i	i	·	·	·	·
SMILES	MrgX1 agonist	RGS4 block	RGS4 act	MrgX1 antagonist	MrgX1 allo act	MrgX1 allo conf	HEK293 Ca flux	HEK293 Ca counter	HEK293 Ca cntr2	others
N#Cc1ccc(/C=N/NC(=O)c2cccc(S(=O)(=O)N3CCOCC3)c2)cc1	i	i	i	i	i	·	·	·	·
COCCN1C(=O)/C(=C/c2ccc(N3CCCC3)cc2C)SC1=S	i	i	i	i	19.4*	i	0.126*	i	48*
Cc1ccc2[nH]c(C(=O)N3CCOCC3)cc2c1	i	i	i	i	i	·	·	·	·
CC(C(=O)NCc1ccco1)n1cc([N+](=O)[O-])cn1 (stereo unspecified)	i	i	i	i	i	·	·	·	·
Cc1cccc(N(C)C(=O)c2cnn(-c3ccccc3)c2C)c1	i	i	i	i	12.6*	i	i	i	i
COCc1ccc(CN2CCC(N3CCC(C(=O)N4CCCC4)CC3)CC2)o1	i	i	i	i	8.93*	i	i	i	i
CCOc1ccc(NC(=O)C(CC)n2nc(C)c3c(C)n(-c4ccccc4)nc3c2=O)cc1 (stereo unspecified)	i	i	i	i	i	·	·	·	·
CCC(C)(C)n1nnnc1C(c1ccc2ncccc2c1)N1CCN(Cc2ccc3c(c2)OCO3)CC1 (stereo unspecified)	i	i	i	i	i	·	·	·	·
CC(C)Cc1ccc(C(C)C(=O)Nc2ccccc2O)cc1 (stereo unspecified)	i	i	i	i	6.96*	i	i	i	i
Nc1nc(Br)c2c(F)cccc2c1-c1ccc(Cl)cc1	i	i	i	i	8.28*	i	i	i	i
CC(=O)Nc1ccc(OS(=O)(=O)c2ccc(C(C)(C)C)cc2)cc1	i	i	i	i	i	·	·	·	·
